What all share (type): functional, cell-based
Test [1] addresses T1, 5-hydroxytryptamine receptor 2A (Homo sapiens, UniProt P28223). The test is described as follows: Agonist activity at human 5HT2A receptor expressed in HEK293 cells assessed as calcium flux measured every sec for 3 mins by FLIPR assay. For orientation: A change in cytosolic calcium serves as a functional read-out for many receptors and channels.
Test [2] addresses T2, 5-hydroxytryptamine receptor 2B (Homo sapiens, UniProt P41595). The test can be described thus: Agonist activity at human 5HT2B receptor expressed in HEK293 cells assessed as calcium flux measured every sec for 3 mins by FLIPR assay.
Test [3] concerns the target T3, 5-hydroxytryptamine receptor 2C (Homo sapiens, UniProt P28335).
T3 sequence (P28335 whole entry): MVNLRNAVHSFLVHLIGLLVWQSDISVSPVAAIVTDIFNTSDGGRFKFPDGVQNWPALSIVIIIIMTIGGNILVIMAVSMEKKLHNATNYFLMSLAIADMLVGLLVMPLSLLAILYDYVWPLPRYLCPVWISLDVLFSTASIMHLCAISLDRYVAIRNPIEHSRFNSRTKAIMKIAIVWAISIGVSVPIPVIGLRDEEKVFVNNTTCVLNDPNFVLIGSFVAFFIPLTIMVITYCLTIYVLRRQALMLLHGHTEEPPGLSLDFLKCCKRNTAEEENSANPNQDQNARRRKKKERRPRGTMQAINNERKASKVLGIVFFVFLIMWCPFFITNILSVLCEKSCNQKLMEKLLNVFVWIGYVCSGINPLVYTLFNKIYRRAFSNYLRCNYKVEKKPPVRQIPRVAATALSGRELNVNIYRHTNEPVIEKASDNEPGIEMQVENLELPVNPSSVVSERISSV
The test is described as follows: Agonist activity at human 5HT2C receptor expressed in HEK293 cells assessed as calcium flux measured every sec for 3 mins by FLIPR assay.

In test [4] the target is T4, 5-hydroxytryptamine receptor 2C (Homo sapiens) (UniProt P28335).
T4 sequence (whole entry): T3 sequence (P28335 whole entry)
The test is described as follows: Agonist activity at human 5HT2C receptor expressed in HEK293 cells assessed as calcium flux measured every sec for 3 mins by FLIPR assay relative to 5HT. An outline of the steps:
(§1)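 Calcium flux (Gαq-mediated) in HEK-293 cells stably expressing human 5-HT2A, 5-HT2B or 5-HT2C (INI isoform). […] Racemic trans mixtures were tested unless otherwise stated.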

For test [5], the target named is T1, 5-hydroxytryptamine receptor 2A. The test can be described thus: Agonist activity at human 5HT2A receptor expressed in HEK293 cells assessed as calcium flux measured every sec for 3 mins by FLIPR assay relative to 5HT. A digest of the protocol: as §1
Test [6] addresses T2, 5-hydroxytryptamine receptor 2B. The test is described as follows: Agonist activity at human 5HT2B receptor expressed in HEK293 cells assessed as calcium flux measured every sec for 3 mins by FLIPR assay relative to 5HT. An outline of the steps:
as §1

T1 sequence (P28223 whole entry): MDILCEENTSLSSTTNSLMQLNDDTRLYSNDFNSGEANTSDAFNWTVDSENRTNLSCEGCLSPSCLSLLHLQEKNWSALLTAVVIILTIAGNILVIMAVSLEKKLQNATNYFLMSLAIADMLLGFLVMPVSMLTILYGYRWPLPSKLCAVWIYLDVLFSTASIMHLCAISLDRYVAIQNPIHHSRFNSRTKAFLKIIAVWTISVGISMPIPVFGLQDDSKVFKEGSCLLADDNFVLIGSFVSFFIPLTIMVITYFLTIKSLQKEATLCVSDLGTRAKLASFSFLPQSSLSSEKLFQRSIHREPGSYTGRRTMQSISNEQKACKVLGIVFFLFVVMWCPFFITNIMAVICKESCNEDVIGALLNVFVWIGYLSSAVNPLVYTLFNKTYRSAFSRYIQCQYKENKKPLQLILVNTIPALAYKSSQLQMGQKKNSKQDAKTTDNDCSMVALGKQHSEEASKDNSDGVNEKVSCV
T2 sequence (P41595 whole entry): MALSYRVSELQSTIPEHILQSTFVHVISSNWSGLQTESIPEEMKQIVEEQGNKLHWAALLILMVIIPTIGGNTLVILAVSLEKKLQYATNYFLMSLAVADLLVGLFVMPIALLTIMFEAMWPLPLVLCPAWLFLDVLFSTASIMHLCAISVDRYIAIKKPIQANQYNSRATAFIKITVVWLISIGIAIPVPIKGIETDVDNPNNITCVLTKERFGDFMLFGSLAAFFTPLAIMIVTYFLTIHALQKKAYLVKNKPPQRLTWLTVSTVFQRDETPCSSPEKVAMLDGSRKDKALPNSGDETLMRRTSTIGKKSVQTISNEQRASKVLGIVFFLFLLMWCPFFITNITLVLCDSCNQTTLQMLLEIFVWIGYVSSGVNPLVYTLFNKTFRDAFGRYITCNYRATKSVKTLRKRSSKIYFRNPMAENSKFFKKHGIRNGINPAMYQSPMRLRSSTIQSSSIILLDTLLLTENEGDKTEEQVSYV

On to `Cl.NC[C@@H]1C[C@H]1c1ccccc1OCC1CC1`, for which the 50% effective concentration (EC50) entry in test [1] (hek293) is “Not Active”; in test [2] (hek293) it was “Not Active”; in test [3] (read-out: EC50), 978 nM. Further, the Emax in test [4] was 51%.
Regarding `NC[C@H]1C[C@@H]1c1cc(F)ccc1OCC1CC1`, the 50% effective concentration (EC50) is 894 nM in test [1] (read-out: EC50), 289 nM in test [2] (read-out: EC50) and 21 nM in test [3] (read-out: EC50).
As to `NC[C@H]1C[C@@H]1c1ccccc1OCC1CC1`, in test [4], the maximal effect (Emax) turned out to be 61%.
In the case of `COc1ccc(-c2cccc(C)c2)cc1[C@H]1C[C@@H]1CN.Cl` (racemic), the concentration giving a half-maximal response (EC50) result is “Not Active” in test [1] (hek293), “Not Active” in test [2] (hek293) and 8710 nM in test [3] (read-out: EC50). In test [4], the Emax was 69%.
In the case of `COc1ccc(-c2ccc(C)cc2)cc1[C@H]1C[C@@H]1CN.Cl` (racemic), the EC50 entry in test [1] (hek293), in test [2] (hek293) and in test [3] (hek293) was “Not Active” each time.
Take `COc1ccc(-c2ccccc2F)cc1[C@H]1C[C@@H]1CN.Cl` (racemic): the concentration giving a half-maximal response (EC50) result in test [1] (hek293) was “Not Active”; in test [2] (hek293), “Not Active”; in test [3] (read-out: EC50), 3310 nM. In addition, in test [4], the maximum response (Emax) turned out to be 69%.
With `COc1ccc(-c2cccc(F)c2)cc1[C@H]1C[C@@H]1CN.Cl` (racemic), the 50% effective concentration (EC50) entry in test [1] (hek293) was “Not Active”; in test [2] (hek293), “Not Active”; in test [3] (read-out: EC50), 7240 nM. In addition, the Emax in test [4] was 59%.
For `COc1ccc(-c2ccc(F)cc2)cc1[C@H]1C[C@@H]1CN.Cl` (racemic), the values for the 50% effective concentration (EC50) result in test [1] (hek293), in test [2] (hek293) and in test [3] (read-out: EC50) were “Not Active”, “Not Active” and 2190 nM, respectively. In test [4], the maximal response (Emax) amounted to 83%.
For the compound `CCCCc1ccc(-c2ccc(OC)c([C@H]3C[C@@H]3CN)c2)cc1.Cl` (racemic), the EC50 result in test [1] (hek293), in test [2] (hek293) and in test [3] (hek293) was “Not Active” in each case.
In the case of `Cc1ccc(OCC(C)C)c([C@H]2C[C@@H]2CN)c1.Cl` (racemic), the concentration giving a half-maximal response (EC50) entry in test [1] (hek293), in test [2] (hek293) and in test [3] (hek293) was “Not Active” each time.
Take `CCCCOc1ccc(C)cc1[C@H]1C[C@@H]1CN.Cl` (racemic): the EC50 result in test [1] (hek293), in test [2] (hek293) and in test [3] (hek293) was “Not Active” in each case.
With `CCOc1ccccc1[C@H]1C[C@@H]1CN` (racemic), the EC50 in test [1] (read-out: EC50) was 3020 nM; in test [2] (read-out: EC50), 331 nM; in test [3] (read-out: EC50), 18 nM. Besides, the results for the Emax in test [5], in test [6] and in test [4] were 64%, 48% and 99%, respectively.
In the case of `CCCOc1ccccc1[C@H]1C[C@@H]1CN.Cl` (racemic), the concentration giving a half-maximal response (EC50) entry was “Not Active” in test [1] (hek293), 304 nM in test [2] (read-out: EC50) and 24 nM in test [3] (read-out: EC50). Further, the Emax in test [6] stood at 16%; in test [4], 70%.
Take `CC(C)COc1ccccc1[C@H]1C[C@@H]1CN.Cl` (racemic): the values for the half-maximal effective concentration (EC50) entry in test [1] (hek293), in test [2] (hek293) and in test [3] (read-out: EC50) were “Not Active”, “Not Active” and 254 nM, respectively. Moreover, the Emax in test [4] was found to be 84%.
For the compound `CCCCCOc1ccccc1[C@H]1C[C@@H]1CN.Cl` (racemic), the EC50 result in test [1] (hek293), in test [2] (hek293) and in test [3] (hek293) was “Not Active” in each case.
In the case of `Cl.NC[C@H]1C[C@@H]1c1ccccc1OCC1CC1` (racemic), the concentration for a half-maximal effect (EC50) entry in test [1] (hek293) and in test [2] (hek293) was “Not Active” in each case.
Consider `Cl.NC[C@H]1C[C@@H]1c1ccccc1OCC1CCC1` (racemic), for which the EC50 result was “Not Active” in test [1] (hek293), “Not Active” in test [2] (hek293) and 1210 nM in test [3] (read-out: EC50). Further, the Emax in test [4] came out at 31%.
As for `Cl.NC[C@H]1C[C@@H]1c1ccccc1OCC1CCCCC1` (racemic), the EC50 result in test [1] (hek293), in test [2] (hek293) and in test [3] (hek293) was “Not Active” in each case.
Take `Cl.NC[C@H]1C[C@@H]1c1ccccc1OCc1ccccc1` (racemic): the values for the EC50 entry in test [1] (hek293), in test [2] (read-out: EC50) and in test [3] (read-out: EC50) were “Not Active”, 1080 nM and 304 nM, respectively. Besides, the results for the Emax in test [6] and in test [4] were 20% and 74%, respectively.
Take `COc1ccc(-c2ccccc2)cc1[C@H]1C[C@@H]1CN.Cl` (racemic): the EC50 result in test [1] (hek293) is “Not Active”; in test [2] (hek293) it was “Not Active”; in test [3] (read-out: EC50), 3800 nM. The Emax in test [4] was 64%.
In the case of `COc1ccc(-c2ccccc2C)cc1[C@H]1C[C@@H]1CN.Cl` (racemic), the EC50 entry in test [1] (hek293) was “Not Active”; in test [2] (hek293), “Not Active”; in test [3] (read-out: EC50) it was 3470 nM. Moreover, the Emax in test [4] came out at 67%.
For `NC[C@H]1C[C@@H]1c1ccccc1OCC1CC1` (racemic), the Emax in test [4] stood at 60%.

A word on the EC50: it is the midpoint of the concentration-response curve. Broadly, the Emax is the greatest response seen or fitted, relative to the assay's reference.

These data come from ChEMBL document CHEMBL2021856 (ACS Med Chem Lett, 2011).
